The target in assay [1] is full-length GFP-Munc13-1 W588K (Rattus norvegicus, UniProt Q62768, W588K). The assay can be described thus: PMA-induced membrane translocation, confocal microscopy of Neuro-2a cells. It counts as cell-based. The following applies: 1000 nM PMA, 0-8 min, vs wild-type.
The target of assay [2] is full-length GFP-Munc13-1 W588F (Rattus norvegicus, UniProt Q62768, W588F). The description is as above. It counts as cell-based. The following applies: 1000 nM PMA, 0-8 min, vs wild-type.
The target of assay [3] is full-length GFP-Munc13-1 W588A (Rattus norvegicus, UniProt Q62768, W588A). Briefly: PMA-induced membrane translocation, confocal microscopy of Neuro-2a cells. The following applies: 1000 nM PMA, 0-8 min, vs wild-type. In kind it is cell-based. The gist of the method:
(§1)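 EGFP-tagged full-length rat Munc13-1 mutants were made by site-directed mutagenesis. Neuro-2a cells (passage 2–15; RPMI-1640, 10% FBS, 2 mM L-glutamine; 37 °C) were transfected with Lipofectamine 3000. After 24 h, cells went into phenol-red-free DMEM with 1% FBS. PMA (1000 nM) was added at time 0, with confocal imaging every 20 s (ex 488 nm, em 500–530 nm). Membrane/cytoplasm intensity ratio used three ~5 μm2 regions at 0, 2, 4 and 8 min; 3 cells × 3 experiments, mean ± SEM.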

Assay [4] addresses full-length GFP-Munc13-1 W599D (Rattus norvegicus, UniProt Q62768, W588D). Described as above. It counts as cell-based. The following applies: 1000 nM PMA, 0-8 min, vs wild-type. The gist of the method:
as §1

The target in assay [5] is full-length GFP-Munc13-1 W588Y (Rattus norvegicus, UniProt Q62768, W588Y). The assay is described as above. It counts as cell-based. The following applies: 1000 nM PMA, 0-8 min, vs wild-type. The method in brief:
as §1

The target of assay [6] is GFP tagged Munc13-1 C1 domain (Rattus norvegicus, UniProt Q62768). Briefly: Translocation after PMA treatment, confocal microscopy of LNCaP cells. It counts as cell-based. The method in brief:
(§2)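 LNCaP cells (passage 2–15; RPMI-1640, 10% FBS, 2 mM L-glutamine) were grown to 75% confluency and transfected with Lipofectamine plus Plus reagent 24 h after plating. They expressed GFP-tagged rat Munc13-1 C1 domain or GFP-tagged full-length protein. After a further 24 h, cells were moved to phenol-red-free DMEM with 1% FBS. PMA (100 or 1000 nM) was added and localization was followed by live confocal imaging (GFP ex 488 nm); 3 independent experiments.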

For assay [7], the target named is GFP-tagged full-length Munc13-1 (Rattus norvegicus, UniProt Q62768). The assay is described as above. In kind it is cell-based. The method in brief:
as §2

In assay [8] the target is Munc13-1 WT C1 domain (Rattus norvegicus, UniProt Q62768). The assay can be described thus: In vitro [^3H]PDBu binding assay, GST-tagged C1 domain. The following applies: for Kd: 100 μg/mL lipid.
In assay [9] the target is Munc13-1 W22A mutant C1 domain (Rattus norvegicus, UniProt Q62768, W588A). Described as above. The following applies: 100 μg/mL lipid, 0.1 mM Ca2+.
In assay [10] the target is Munc13-1 W22A mutant C1 domain. Described as above. Further details: species or system rat.
Assay [11] has as its target Munc13-1 W22K mutant C1 domain (Rattus norvegicus, UniProt Q62768, W588K). The assay is described as above. The following applies: 100 μg/mL lipid, 0.1 mM Ca2+.
Assay [12] concerns the target Munc13-1 W22K mutant C1 domain. The description is as above. Further details: species or system rat.
Assay [13] deals with full-length Munc13-1 wild-type protein (Rattus norvegicus, UniProt Q62768). It counts as binding. The following applies: 100 μg/mL lipid (100% PS), 0.1 mM Ca2+. The gist of the method: (§3)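 Rat full-length Munc13-1 (WT or W588 mutant) was expressed as an N-terminal Halo fusion in transfected HEK-293 cells and harvested after one day. It was purified on Halo-link resin, released with TEV protease and stored in 30% glycerol at –80 °C. [3H]PDBu saturation binding used 100 μg/mL lipid (100% PS) and 0.1 mM Ca2+. Kd came from saturation/Scatchard analysis; triplicate points, 3–6 experiments, mean ± SEM.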

In assay [14] the target is full-length Munc13-1 protein incorporating the W22K mutation (W588 K) (Rattus norvegicus, UniProt Q62768, W588K). The following applies: in vitro binding conditions as for full-length WT. The gist of the method: as §3
In assay [15] the target is full-length Munc13-1 mutated at W588D (Rattus norvegicus, UniProt Q62768, W588D). It counts as binding. The following applies: preparation from cells expressing the mutant.
Assay [16] concerns PKCδ C1B W22R. The following applies: PS concentration 10%; cited from earlier work.
In assay [17] the test system is W22G of PKCδ C1B. The following applies: 100% PS; cited from earlier work.
Assay [18] deals with W22G of PKCθ C1B. The following applies: 100% PS; cited from earlier work.

The source of these data is publication PMC6008642 (Biochemistry, 2018).

Regarding `CCCCCCCCCCCCCC(=O)O[C@@H]1[C@@H](C)[C@@]2(O)[C@@H](C=C(CO)C[C@]3(O)C(=O)C(C)=C[C@@H]23)[C@@H]2C(C)(C)[C@]12OC(C)=O` [PMA, phorbol 12-myristate 13-acetate], the “translocation in response to PMA” value is reported as “did not significantly influence the translocation” in [1]; “did not significantly influence the translocation” in assay [2]; “significantly decreased translocation” in assay [3]; “totally abolished” in assay [4]; “delayed” in assay [5]. Also, the “translocation of GFP-C1 domain” value in [6] (100 nM PMA) was “Translocation was not observed”; in assay [6] (1000 nM PMA), “translocated within 10 min from the nucleus to internal membranes but not to the plasma membrane”. Further, the “translocation of full-length Munc13-1” value in assay [7] was “translocated to the plasma membrane”.

On to `CCCC(=O)O[C@@H]1[C@@H](C)[C@@]2(O)[C@@H](C=C(CO)C[C@]3(O)C(=O)C(C)=C[C@@H]23)[C@@H]2C(C)(C)[C@]12OC(=O)CCC` [[^3H]PDBu, [20-^3H]Phorbol 12,13-dibutyrate], for which, in [8] (5 nM [^3H]PDBu, 100 μg/mL phospholipid, 0.1 mM Ca2+), the “amount of [^3H]PDBu bound at 100% PS relative to that at 20% PS” value is “less than 15%”. Besides, the “fold weaker binding affinity than that of the C1b domain of PKCδ” value in [8] (100% PS) came out at 100 fold. The Kd was 0.0325 ± 0.0026 µM in assay [8] (Lipid 20:80 PS:PC, 0.1 mM Ca2+); 0.098 ± 0.036 µM in assay [8] (Lipid 100:0 PS:PC, 0.1 mM Ca2+); > 1 µM in assay [9] (Lipid 20:80 PS:PC); 0.46 ± 0.26 µM in assay [9] (Lipid 100:0 PS:PC); 0.42 ± 0.12 µM in [11] (Lipid 20:80 PS:PC); 0.16 ± 0.02 µM in [11] (Lipid 100:0 PS:PC). Besides, the Kd in [13] stood at 0.0037 ± 0.00032 µM; in assay [14], 0.0033 ± 0.0012 µM. Further, the “Kd(mutant)/Kd(WT)” value in [10] (Lipid 20:80 PS:PC) was >31; in assay [10] (Lipid 100:0 PS:PC), 4.7; in [12] (Lipid 20:80 PS:PC), 13; in assay [12] (Lipid 100:0 PS:PC), 1.6. For the same molecule, in [15], the “[^3H]PDBu binding” value was “did not see any binding”.

As to `CCCCCCCCCCCCCC(=O)O[C@@H]1[C@@H](C)[C@@]2(O)[C@@H](C=C(CO)C[C@]3(O)C(=O)C(C)=C[C@@H]23)[C@@H]2C(C)(C)[C@]12OC(C)=O` [phorbol ester], the Kd in [8] (Lipid 100:0 PS:PC, 0.1 mM Ca2+) was found to be 0.098 µM; in assay [13], 0.0037 µM. For the same molecule, the “Kd(mutant)/Kd(WT)” value is ~ 5 in [10] (Lipid 100:0 PS:PC), 13 in assay [12] (Lipid 20:80 PS:PC) and 1.6 in [12] (Lipid 100:0 PS:PC). Further, the “fold reduced phorbol ester affinity as compared to the WT” value in assay [16] is listed as 9 fold. Also, the “fold reduction in phorbol ester affinity as compared to WT” value in assay [17] is listed as 31 fold; in assay [18], 8 fold.

The Kd is the free concentration of one partner at which half of the binding sites on the other are occupied at equilibrium, for simple one-to-one binding.
